# Laboratory results taken from ChEMBL document CHEMBL1156167 (Bioorg Med Chem Lett, 2010).
# Activity calls are given as the source filed them. The calls are words filed in the database; no cut-off is given here.
# Columns and labels:
# [1] = target: T1, Sphingosine 1-phosphate receptor 1 (Homo sapiens, UniProt P21453); assay: Displacement of [33P]sphingosine-1-phosphate from human S1P1 receptor expressed in HEK293T cells after 60 mins by scintillation counting; type: cell-based, HEK-293T
# Mus musculus [2] = assay: Immunomodulatory activity in C57BL/6 mouse assessed as induction of lymphopenia at 10 mg/kg, po after 6 hrs by complete blood count analysis; type: functional
# Method in brief: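 Pro-drug alcohol given to mouse as a single oral dose of 10 mg/kg. Redistribution of circulating lymphocytes was measured 6 h post-dose and reported as percent lymphopenia.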
# [3] = target: T2, Sphingosine 1-phosphate receptor 3 (Homo sapiens, UniProt Q99500); assay: Agonist activity at human S1P3 receptor expressed in HEK293T cells assessed as stimulation of gamma-[35S]GTP binding after 30 mins by scintillation counting
# T2 sequence (Q99500 whole entry): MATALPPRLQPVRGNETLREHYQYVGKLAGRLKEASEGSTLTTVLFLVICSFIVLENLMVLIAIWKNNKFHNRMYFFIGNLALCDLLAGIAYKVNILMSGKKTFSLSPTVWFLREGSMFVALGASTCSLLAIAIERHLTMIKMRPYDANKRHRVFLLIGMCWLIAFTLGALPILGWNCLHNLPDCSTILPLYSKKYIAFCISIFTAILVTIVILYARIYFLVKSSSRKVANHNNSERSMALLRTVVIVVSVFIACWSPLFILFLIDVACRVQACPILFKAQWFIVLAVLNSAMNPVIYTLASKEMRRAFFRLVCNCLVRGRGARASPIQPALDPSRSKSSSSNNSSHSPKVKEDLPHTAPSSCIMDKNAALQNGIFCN
# Homo sapiens [4] = organism: Homo sapiens; assay: Selectivity ratio of EC50 for human S1P3 receptor to EC50 for human S1P1 receptor by gamma-[35S]GTP binding assay; type: functional
# Homo sapiens [5] = organism: Homo sapiens; assay: Selectivity ratio of IC50 for human S1P3 receptor to IC50 for human S1P1 receptor by [33P]sphingosine-1-phosphate displacement assay
# [6] = target: Sphingosine 1-phosphate receptor 5 (Homo sapiens, UniProt Q9H228); assay: Displacement of [33P]sphingosine-1-phosphate from human S1P5 receptor expressed in HEK293T cells after 60 mins by scintillation counting; type: cell-based, HEK-293T
# Sequence of Sphingosine 1-phosphate receptor 5 (Q9H228 whole entry): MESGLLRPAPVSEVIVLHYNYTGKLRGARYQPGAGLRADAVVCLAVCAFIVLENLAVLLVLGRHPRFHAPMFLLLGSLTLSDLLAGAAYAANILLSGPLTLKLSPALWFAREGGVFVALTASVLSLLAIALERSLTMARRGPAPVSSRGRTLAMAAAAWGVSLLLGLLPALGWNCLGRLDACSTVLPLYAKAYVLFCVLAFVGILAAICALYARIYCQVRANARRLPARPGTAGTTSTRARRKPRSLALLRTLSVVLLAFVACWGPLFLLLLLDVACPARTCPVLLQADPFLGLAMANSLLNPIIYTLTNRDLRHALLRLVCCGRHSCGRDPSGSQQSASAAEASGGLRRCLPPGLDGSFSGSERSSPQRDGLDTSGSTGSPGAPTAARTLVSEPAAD
# [7] = target: T2, Sphingosine 1-phosphate receptor 3; assay: Displacement of [33P]sphingosine-1-phosphate from human S1P3 receptor expressed in HEK293T cells after 60 mins by scintillation counting; type: cell-based, HEK-293T
# Mus musculus [8] = assay: Metabolic stability in C57BL/6 mouse assessed as alcohol pro-drug to phosphate drug conversion at 10 mg/kg, po after 6 hrs; type: ADME, organism-based; design: dose 10 mg/kg, route oral; details: in vivo
# Method in brief: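 Alcohol pro-drug dosed orally to mouse at 10 mg/kg. At 6 h, the amount converted in vivo to the phosphate was determined and expressed as percent conversion of alcohol to phosphate.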
# [9] = target: T1, Sphingosine 1-phosphate receptor 1; assay: Agonist activity at human S1P1 receptor expressed in HEK293T cells assessed as stimulation of gamma-[35S]GTP binding after 30 mins by scintillation counting
# [10] = target: T3, Sphingosine 1-phosphate receptor 4 (Homo sapiens, UniProt O95977); assay: Displacement of [33P]sphingosine-1-phosphate from human S1P4 receptor expressed in HEK293T cells after 60 mins by scintillation counting; type: cell-based, HEK-293T
# T3 sequence (O95977 whole entry): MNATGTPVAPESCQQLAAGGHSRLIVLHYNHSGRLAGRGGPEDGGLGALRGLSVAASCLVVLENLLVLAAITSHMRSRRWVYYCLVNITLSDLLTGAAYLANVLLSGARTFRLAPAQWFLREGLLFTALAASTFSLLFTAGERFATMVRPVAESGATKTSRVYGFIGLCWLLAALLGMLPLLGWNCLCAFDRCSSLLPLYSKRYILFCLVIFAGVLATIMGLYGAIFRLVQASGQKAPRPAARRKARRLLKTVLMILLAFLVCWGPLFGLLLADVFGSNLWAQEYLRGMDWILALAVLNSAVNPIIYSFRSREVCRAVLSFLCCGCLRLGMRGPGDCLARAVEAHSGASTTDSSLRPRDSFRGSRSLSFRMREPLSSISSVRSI
# Mus musculus [11] = assay: Immunomodulatory activity in C57BL/6 mouse assessed as induction of lymphopenia at 0.3 to 10 mg/kg, po after 6 hrs by complete blood count analysis; type: functional, organism-based
# Method in brief: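 Mouse given a single oral dose of the pro-drug alcohol at 0.3, 1.0, 3.0 or 10.0 mg/kg alongside a vehicle group. Circulating lymphocyte redistribution was measured 6 h post-dose and expressed as lymphopenia relative to vehicle.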
# [12] = target: T1, Sphingosine 1-phosphate receptor 1; assay: Ratio of compound IC50 to PPI-4667-P IC50 for human S1P1 receptor expressed in HEK293T cells; type: cell-based; details: HEK-293T
# T1 sequence (P21453 whole entry): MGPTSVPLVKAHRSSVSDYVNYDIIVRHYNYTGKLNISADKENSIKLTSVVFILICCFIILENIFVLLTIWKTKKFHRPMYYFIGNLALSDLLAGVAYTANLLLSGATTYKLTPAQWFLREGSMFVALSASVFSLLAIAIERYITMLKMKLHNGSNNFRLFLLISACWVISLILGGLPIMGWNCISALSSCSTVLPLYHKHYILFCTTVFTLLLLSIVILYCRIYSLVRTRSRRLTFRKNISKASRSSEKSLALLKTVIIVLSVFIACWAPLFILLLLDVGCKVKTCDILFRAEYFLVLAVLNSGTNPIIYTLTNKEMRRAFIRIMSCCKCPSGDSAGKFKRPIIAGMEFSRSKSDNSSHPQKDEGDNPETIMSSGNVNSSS
SMILES,IC50 [1] [nM],EC50 [3] [nM],Ratio IC50 (Homo sapiens [5]),IC50 [7] [nM],EC50 [9] [nM],further results
C[C@](N)(COP(=O)(O)O)c1nc(-c2ccc(OCc3ccc(-c4ccccc4)cc3)c(C(F)(F)F)c2)c[nH]1,0.23,> 3000,8700,2000,1.62,Activity (Mus musculus [2]): 85%; Ratio EC50 (Homo sapiens [4]): > 1850; IC50 [6]: 9.6 nM; Activity (Mus musculus [8]): 70.1%; IC50 [10]: 4.4 nM
CCCCCCCCCCCCC/C=C/[C@@H](O)[C@@H](N)COP(=O)(O)O,0.78,2.4,,0.92,5.6,IC50 [10]: 1.04 nM
C[C@](N)(COP(=O)(O)O)c1nc(-c2ccc(OCc3ccc(-c4ccccc4)cc3)cc2)c[nH]1,,54.8,19,,2.2,Ratio EC50 (Homo sapiens [4]): 25
C[C@](N)(COP(=O)(O)O)c1nc(-c2ccc(OCCc3ccc(-c4ccccc4)cc3)c(C(F)(F)F)c2)c[nH]1,9.4,> 3000,> 10000,> 100000,22.4,Activity (Mus musculus [2]): 64%; Ratio EC50 (Homo sapiens [4]): > 134; IC50 [6]: 184 nM; Activity (Mus musculus [8]): 6.8%; IC50 [10]: 6.5 nM
C[C@](N)(COP(=O)(O)O)C(=O)Nc1ccc(OCCc2ccc(-c3ccccc3)cc2)c(Br)c1,1.3,,769,1000,,
C[C@](N)(CO)C(=O)Nc1ccc(C(=O)NCc2ccc(-c3ccccc3)cc2)cc1,,,,,,Activity (Mus musculus [2]): 32%
C[C@](N)(COP(=O)(O)O)C(=O)Nc1ccc(OCCc2ccc(-c3ccccc3)cc2)cc1C(F)(F)F,6.4,,109,700,,
C[C@](N)(CO)C(=O)Nc1ccc(OCCc2ccc(-c3ccccc3)cc2)cc1,,,,,,Activity (Mus musculus [8]): 14%
C[C@](N)(CO)C(=O)Nc1ccc(C(=O)CCc2ccc(-c3ccccc3)cc2)cc1,,,,,,Activity (Mus musculus [2]): 84%; Activity (Mus musculus [8]): 40%
C[C@](N)(COP(=O)(O)O)C(=O)Nc1ccc(OCCc2ccc(-c3ccccc3)cc2)c(Cl)c1,0.8,,356,285,,
C[C@](N)(CO)C(=O)Nc1ccc(SCCc2ccc(-c3ccccc3)cc2)cc1,,,,,,Activity (Mus musculus [2]): 21%
COC(=O)c1cc(NC(=O)[C@@](C)(N)COP(=O)(O)O)ccc1OCCc1ccc(-c2ccccc2)cc1,21,,> 476,> 10000,,
Cc1cc(NC(=O)[C@@](C)(N)COP(=O)(O)O)ccc1OCCc1ccc(-c2ccccc2)cc1,6,,542,3250,,
C[C@](N)(CO)c1nc(-c2ccc(OCc3ccc(-c4ccccc4)cc3)c(C(F)(F)F)c2)c[nH]1,,,,,,Activity (Mus musculus [11]): Active
C[C@](N)(COP(=O)(O)O)C(=O)Nc1ccc(OCCc2ccc(-c3ccccc3)cc2)c(C(F)(F)F)c1,0.24,> 3000,18800,4500,1.44,Ratio EC50 (Homo sapiens [4]): > 2080; IC50 [6]: 87.2 nM; IC50 [10]: 3.4 nM
C[C@](N)(COP(=O)(O)O)C(=O)Nc1ccc(OCCc2ccc(-c3ccccc3)cc2)c(C#N)c1,3.4,,588,2000,,Ratio IC50 [12]: 3
C[C@](N)(COP(=O)(O)O)C(=O)Nc1ccc(C(=O)CCc2ccc(-c3ccccc3)cc2)cc1,4.14,> 3000,917,3800,18.3,Ratio EC50 (Homo sapiens [4]): > 164; IC50 [6]: 1360 nM; IC50 [10]: 13.1 nM
C[C@](N)(COP(=O)(O)O)C(=O)Nc1ccc(OCCc2ccc(-c3ccccc3)cc2)cc1,,120,190,,0.52,Ratio EC50 (Homo sapiens [4]): 231; IC50 [6]: 43.6 nM; IC50 [10]: 10.3 nM
CNC(=O)c1cc(NC(=O)[C@@](C)(N)COP(=O)(O)O)ccc1OCCc1ccc(-c2ccccc2)cc1,500,,,> 1000,,
C[C@](N)(COP(=O)(O)O)C(=O)Nc1ccc(OCCc2ccc(-c3ccccc3)cc2)c(C(N)=O)c1,150,,,> 1000,,
C[C@](N)(COP(=O)(O)O)C(=O)Nc1ccc(OCCc2ccc(-c3ccccc3)cc2)c(C(=O)O)c1,> 10000,,,> 10000,,
